According to publication PMC2114617 (The Journal of Cell Biology, 1986):

Assays:
B16-F10 melanoma cells [1] = assay: Inhibition of B16-F10 melanoma cell spreading on fibronectin; assay type: cell-based, murine; details: data not shown
In short: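 Wells coated 60 min at room temperature with human plasma fibronectin (4 μg/ml) in PBS+, then blocked 30 min with heat-denatured BSA. Test peptide in PBS+ was added, with or without 5 μg/ml mAb333. Cells were fixed and %-spread scored by phase contrast (300 cells/well).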

B16-F10 melanoma cells [2] = assay: Inhibition of B16-F10 melanoma cell spreading on CS5; assay type: cell-based, murine; details: CS5 substrate; data not shown
BHK fibroblasts = assay: Spreading of BHK fibroblasts on fibronectin or its tryptic fragments; assay type: cell-based, hamster; details: substrate-coated protein
In short: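 Wells were coated 60 min at room temperature with human plasma fibronectin or its purified tryptic fragments (90-98% pure), with coating levels expressed in nM. Wells were blocked with heat-denatured BSA.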

Substance	Inhibition of B16-F10 spreading on fibronectin at concentrations up to 1 mg/ml (B16-F10 melanoma cells [1])	further results
Arg- Asp [RD]	completely inactive	–
Arg-Gly-Pro-Phe-Pro-lle [RGPFPI]	completely inactive	–
GRGD	–	Inhibition of B16-F10 spreading on CS5 (B16-F10 melanoma cells [2]): highly inhibitory
Gly-His-Lys [GHK]	completely inactive	–
SDGR	–	Inhibition of B16-F10 spreading on CS5 (B16-F10 melanoma cells [2]): more active than GRGDS
Thr-Lys-Pro- Arg [TKPR]	completely inactive	–
fibronectin	–	Spreading of BHK cells on fibronectin and fragments (BHK fibroblasts): spread equally well
heparin	no detectable effect	–
insulin A chain: Insulin A chain from Sigma Chemical Co., peptide unrelated to RGDS	completely inactive	–
